Values belong to the compound of their own block, whether it stands above or below them.
Assays:
[1] = target: T1, Fibroblast growth factor receptor 1 (Homo sapiens, UniProt P11362); experiment: Inhibition of N-terminal GST-tagged recombinant human FGFR1 (456 to 765 residues) expressed in baculovirus infected insect Sf21 cells after 25 mins using KKKSPGEYVNIEFG peptide substrate by scintillation counting analysis
Target sequence in this assay (P11362 whole entry, the tested form may be a part): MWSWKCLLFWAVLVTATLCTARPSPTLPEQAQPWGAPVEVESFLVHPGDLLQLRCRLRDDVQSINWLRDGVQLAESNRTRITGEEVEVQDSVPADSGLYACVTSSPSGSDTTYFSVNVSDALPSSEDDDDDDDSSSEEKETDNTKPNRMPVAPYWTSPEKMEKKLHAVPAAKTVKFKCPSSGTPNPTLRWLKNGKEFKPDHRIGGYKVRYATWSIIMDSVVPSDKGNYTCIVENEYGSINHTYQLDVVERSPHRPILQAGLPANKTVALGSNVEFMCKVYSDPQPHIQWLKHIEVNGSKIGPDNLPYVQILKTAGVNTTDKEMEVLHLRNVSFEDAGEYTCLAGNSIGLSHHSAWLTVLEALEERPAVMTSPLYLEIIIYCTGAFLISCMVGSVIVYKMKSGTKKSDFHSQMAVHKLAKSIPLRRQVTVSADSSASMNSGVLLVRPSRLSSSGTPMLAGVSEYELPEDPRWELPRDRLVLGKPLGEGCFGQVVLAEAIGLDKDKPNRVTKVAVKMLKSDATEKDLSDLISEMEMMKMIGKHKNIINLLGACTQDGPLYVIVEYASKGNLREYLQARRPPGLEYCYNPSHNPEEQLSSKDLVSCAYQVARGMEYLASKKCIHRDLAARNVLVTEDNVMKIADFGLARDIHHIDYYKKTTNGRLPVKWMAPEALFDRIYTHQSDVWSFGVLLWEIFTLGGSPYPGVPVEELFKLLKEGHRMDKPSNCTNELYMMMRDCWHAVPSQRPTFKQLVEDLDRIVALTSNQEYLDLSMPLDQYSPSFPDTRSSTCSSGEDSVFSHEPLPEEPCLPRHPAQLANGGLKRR

[2] = target: Casein kinase 2 (Homo sapiens) (UniProt P67870+P68400+P19784+Q8NEV1); experiment: Inhibition of recombinant full length human Casein Kinase 2 expressed in insect Sf21 cells assessed as residual activity at 10 uM
Procedure, shortened: (§1)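 This is a seven-kinase selectivity panel run according to the enzyme supplier's (Millipore) protocols. The reaction mixture contained 100 µM ATP. Activity is reported as residual activity.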

[3] = target: Angiopoietin-1 receptor (Homo sapiens) (UniProt Q02763); experiment: Inhibition of N-terminal His6-tagged recombinant human Tie2 residues 771-end expressed in baculovirus infected insect Sf21 cells assessed as residual activity at 10 uM; procedure, shortened: as §1
Angiopoietin-1 receptor (Homo sapiens), sequence (Q02763 whole entry, the tested form may be a part): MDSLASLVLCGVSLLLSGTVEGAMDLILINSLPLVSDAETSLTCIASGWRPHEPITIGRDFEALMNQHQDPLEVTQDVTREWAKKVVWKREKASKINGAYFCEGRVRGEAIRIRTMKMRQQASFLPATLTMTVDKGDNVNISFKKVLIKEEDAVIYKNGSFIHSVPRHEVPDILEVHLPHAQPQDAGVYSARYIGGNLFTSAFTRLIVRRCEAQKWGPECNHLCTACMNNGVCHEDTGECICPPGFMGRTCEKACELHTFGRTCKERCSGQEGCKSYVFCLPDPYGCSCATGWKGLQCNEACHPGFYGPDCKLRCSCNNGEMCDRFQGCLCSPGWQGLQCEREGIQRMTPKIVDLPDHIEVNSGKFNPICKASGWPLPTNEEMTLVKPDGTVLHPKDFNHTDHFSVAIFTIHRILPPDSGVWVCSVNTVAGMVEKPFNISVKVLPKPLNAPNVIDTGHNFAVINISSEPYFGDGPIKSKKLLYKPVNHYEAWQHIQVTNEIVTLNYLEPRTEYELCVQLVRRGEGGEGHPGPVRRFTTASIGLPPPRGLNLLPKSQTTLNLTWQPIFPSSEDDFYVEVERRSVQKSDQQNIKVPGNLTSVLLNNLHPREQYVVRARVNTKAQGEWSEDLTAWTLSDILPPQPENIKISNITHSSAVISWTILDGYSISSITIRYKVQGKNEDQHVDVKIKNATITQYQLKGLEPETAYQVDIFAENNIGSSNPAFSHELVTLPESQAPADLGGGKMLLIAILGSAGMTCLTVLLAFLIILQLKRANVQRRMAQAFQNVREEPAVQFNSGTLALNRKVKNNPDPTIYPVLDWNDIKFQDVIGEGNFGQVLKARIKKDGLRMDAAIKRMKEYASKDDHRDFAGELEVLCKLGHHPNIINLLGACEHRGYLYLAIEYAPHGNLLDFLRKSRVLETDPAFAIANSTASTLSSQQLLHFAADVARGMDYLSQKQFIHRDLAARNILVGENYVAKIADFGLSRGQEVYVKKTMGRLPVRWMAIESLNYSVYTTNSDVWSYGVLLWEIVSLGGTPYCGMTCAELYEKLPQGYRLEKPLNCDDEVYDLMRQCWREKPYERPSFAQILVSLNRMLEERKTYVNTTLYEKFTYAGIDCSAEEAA

[4] = test system: HEK293; experiment: Cytotoxicity against HEK293 cells assessed as cell viability after 72 hrs by MTT assay; conditions: Homo sapiens, HEK293, 72 h
[5] = target: Mitogen-activated protein kinase 10 (Homo sapiens) (UniProt P53779); experiment: Inhibition of N-terminal His6 tagged recombinant full length human JNK3 expressed in Sf21 cells assessed as residual activity at 10 uM; procedure, shortened: as §1
Mitogen-activated protein kinase 10 (Homo sapiens), sequence (P53779 whole entry, the tested form may be a part): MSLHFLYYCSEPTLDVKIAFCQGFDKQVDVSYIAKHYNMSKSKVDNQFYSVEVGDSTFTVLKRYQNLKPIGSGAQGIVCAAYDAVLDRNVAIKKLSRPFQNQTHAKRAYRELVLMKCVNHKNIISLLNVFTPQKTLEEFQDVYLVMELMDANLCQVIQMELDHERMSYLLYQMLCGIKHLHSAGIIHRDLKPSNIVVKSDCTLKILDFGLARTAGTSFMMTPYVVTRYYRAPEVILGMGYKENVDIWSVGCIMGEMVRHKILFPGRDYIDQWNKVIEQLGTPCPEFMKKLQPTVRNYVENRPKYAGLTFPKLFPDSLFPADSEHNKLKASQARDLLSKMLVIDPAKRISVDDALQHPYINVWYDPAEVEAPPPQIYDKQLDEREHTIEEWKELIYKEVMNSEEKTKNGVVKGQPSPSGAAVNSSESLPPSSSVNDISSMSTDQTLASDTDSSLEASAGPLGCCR

[6] = target: T1, Fibroblast growth factor receptor 1; experiment: Inhibition of N-terminal GST-tagged recombinant human FGFR1 (456 to 765 residues) expressed in baculovirus infected insect Sf21 cells assessed as residual activity at 10 uM; procedure, shortened: as §1
Target sequence in this assay (P11362 22-822 limits assumed): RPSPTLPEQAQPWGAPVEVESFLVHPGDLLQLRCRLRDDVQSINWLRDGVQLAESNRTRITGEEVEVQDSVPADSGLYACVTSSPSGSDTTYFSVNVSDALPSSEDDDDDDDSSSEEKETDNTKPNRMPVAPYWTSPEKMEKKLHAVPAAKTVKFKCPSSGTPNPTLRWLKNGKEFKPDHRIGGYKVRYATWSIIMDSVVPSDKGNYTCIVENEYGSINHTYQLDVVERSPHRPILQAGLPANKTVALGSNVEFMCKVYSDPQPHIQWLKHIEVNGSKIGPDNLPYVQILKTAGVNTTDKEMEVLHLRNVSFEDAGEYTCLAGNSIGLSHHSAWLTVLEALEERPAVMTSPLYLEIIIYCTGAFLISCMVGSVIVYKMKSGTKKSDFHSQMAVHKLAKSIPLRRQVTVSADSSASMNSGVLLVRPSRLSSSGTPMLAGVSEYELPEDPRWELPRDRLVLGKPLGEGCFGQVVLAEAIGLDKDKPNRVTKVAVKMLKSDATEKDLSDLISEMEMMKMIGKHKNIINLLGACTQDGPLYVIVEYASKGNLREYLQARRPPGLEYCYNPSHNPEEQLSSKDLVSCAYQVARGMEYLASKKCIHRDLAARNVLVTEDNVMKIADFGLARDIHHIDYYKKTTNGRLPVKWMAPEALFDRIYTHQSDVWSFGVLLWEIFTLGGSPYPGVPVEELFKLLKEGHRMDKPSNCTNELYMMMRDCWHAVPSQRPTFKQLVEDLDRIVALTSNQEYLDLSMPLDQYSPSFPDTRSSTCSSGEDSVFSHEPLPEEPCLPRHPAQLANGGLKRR

[7] = target: T2, Aurora kinase A (Homo sapiens) (UniProt O14965); experiment: Inhibition of N-terminal His6-tagged recombinant full length human Aurora A expressed in Sf21 cells assessed as residual activity at 10 uM; procedure, shortened: as §1
T2 sequence (whole entry): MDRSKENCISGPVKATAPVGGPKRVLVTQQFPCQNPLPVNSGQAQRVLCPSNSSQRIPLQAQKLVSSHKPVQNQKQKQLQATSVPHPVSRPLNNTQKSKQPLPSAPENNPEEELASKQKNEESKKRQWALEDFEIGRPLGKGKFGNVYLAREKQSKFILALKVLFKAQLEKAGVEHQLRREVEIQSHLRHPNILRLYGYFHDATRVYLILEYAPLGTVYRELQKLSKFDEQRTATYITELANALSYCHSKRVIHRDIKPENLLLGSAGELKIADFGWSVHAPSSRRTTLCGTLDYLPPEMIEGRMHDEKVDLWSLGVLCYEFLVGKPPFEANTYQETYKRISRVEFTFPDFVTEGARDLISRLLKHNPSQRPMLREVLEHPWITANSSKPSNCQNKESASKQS

[8] = target: T3, Mitogen-activated protein kinase kinase kinase 5 (Homo sapiens) (UniProt Q99683); experiment: Inhibition of N-terminal GST/C-terminal His6-tagged recombinant human ASK1 (649 to 946 amino acids) expressed in Escherichia coli assessed as residual activity at 10 uM; procedure, shortened: as §1
T3 sequence (whole entry): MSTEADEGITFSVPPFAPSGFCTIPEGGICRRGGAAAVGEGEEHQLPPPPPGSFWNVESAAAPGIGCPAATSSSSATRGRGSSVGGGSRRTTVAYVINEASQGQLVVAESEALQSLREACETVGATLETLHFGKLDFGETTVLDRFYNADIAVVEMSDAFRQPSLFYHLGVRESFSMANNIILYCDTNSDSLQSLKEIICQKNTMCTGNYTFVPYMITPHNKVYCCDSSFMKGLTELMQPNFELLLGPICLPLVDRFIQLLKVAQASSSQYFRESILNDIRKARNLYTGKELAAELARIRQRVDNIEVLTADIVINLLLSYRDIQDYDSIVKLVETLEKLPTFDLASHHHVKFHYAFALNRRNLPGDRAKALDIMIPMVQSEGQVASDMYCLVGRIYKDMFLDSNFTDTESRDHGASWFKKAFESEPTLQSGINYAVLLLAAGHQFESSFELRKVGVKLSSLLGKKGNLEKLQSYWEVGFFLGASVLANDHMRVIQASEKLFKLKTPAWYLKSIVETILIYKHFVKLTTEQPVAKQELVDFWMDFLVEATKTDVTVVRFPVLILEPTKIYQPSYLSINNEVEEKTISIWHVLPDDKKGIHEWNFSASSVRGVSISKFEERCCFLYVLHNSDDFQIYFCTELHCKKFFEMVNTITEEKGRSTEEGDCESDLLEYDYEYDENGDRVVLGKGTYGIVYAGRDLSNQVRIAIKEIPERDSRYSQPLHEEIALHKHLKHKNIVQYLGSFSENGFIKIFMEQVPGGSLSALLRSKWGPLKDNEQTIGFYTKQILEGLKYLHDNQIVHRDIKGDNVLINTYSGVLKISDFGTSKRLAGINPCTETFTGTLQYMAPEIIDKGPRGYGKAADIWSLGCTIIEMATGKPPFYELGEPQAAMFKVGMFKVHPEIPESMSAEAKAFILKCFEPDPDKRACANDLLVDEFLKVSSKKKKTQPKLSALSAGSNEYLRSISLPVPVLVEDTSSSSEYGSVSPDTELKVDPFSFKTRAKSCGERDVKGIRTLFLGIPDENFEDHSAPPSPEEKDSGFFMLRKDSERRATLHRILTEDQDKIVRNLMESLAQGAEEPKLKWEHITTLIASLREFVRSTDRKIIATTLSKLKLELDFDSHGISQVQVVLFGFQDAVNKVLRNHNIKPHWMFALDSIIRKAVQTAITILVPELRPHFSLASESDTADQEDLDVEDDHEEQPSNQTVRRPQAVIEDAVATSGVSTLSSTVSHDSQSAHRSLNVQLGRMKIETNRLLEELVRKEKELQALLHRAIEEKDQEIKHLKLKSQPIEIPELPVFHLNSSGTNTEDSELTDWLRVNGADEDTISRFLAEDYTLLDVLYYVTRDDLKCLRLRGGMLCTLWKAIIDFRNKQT

[9] = Cytotoxicity against human KG1 cells assessed as cell viability after 72 hrs by MTT assay; conditions: KG-1, 72 h
[10] = target: Hepatocyte growth factor receptor (Homo sapiens) (UniProt P08581); experiment: Inhibition of N-terminal His6-tagged recombinant human c-Met residues 974-end expressed in baculovirus infected insect Sf21 cells assessed as residual activity at 10 uM; procedure, shortened: as §1
Hepatocyte growth factor receptor (Homo sapiens), sequence (P08581 whole entry, the tested form may be a part): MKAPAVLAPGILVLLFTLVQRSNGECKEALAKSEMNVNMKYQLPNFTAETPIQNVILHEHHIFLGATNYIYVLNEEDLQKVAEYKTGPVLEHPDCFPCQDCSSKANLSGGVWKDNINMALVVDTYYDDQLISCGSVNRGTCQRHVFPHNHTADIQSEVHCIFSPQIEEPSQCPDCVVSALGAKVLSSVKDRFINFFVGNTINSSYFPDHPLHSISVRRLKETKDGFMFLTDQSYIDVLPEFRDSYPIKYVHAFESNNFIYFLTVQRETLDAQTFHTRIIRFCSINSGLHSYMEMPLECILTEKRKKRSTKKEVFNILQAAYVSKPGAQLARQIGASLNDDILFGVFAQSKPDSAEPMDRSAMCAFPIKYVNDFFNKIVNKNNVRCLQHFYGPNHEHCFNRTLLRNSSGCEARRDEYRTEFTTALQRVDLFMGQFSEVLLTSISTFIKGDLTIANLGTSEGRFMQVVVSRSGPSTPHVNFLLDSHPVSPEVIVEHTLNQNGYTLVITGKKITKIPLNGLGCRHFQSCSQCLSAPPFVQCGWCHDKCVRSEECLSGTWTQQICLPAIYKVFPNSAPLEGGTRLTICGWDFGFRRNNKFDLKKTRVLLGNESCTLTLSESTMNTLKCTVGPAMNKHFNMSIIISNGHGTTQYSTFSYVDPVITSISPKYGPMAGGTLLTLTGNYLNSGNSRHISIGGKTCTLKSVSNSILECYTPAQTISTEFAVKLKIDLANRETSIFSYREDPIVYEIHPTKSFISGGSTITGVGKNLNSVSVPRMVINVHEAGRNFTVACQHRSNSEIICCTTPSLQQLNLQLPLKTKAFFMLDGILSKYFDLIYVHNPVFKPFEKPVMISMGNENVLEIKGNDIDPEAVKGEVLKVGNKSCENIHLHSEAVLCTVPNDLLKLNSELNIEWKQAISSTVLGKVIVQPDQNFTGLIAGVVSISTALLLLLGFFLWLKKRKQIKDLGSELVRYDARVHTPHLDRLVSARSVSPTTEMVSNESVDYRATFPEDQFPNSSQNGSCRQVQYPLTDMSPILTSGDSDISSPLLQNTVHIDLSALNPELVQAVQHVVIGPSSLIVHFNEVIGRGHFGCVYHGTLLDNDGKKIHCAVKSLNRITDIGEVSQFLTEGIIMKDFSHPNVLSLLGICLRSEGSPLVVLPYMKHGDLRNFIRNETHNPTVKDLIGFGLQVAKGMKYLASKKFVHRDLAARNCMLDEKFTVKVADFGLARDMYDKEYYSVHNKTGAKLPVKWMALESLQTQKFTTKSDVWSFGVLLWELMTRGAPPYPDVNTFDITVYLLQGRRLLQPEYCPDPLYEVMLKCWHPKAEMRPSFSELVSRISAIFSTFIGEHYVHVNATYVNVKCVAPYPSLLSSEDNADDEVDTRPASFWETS

SMILES: NC1=C(c2nc3ccccc3[nH]2)C(=O)CN1c1ccccc1Cl
IC50 [1]: > 30 µM

SMILES: NC1=C(c2nc3ccccc3[nH]2)C(=O)CN1c1cccc(O)c1
Activity [2]: 81.4%
Activity [3]: 84.7%
IC50 [4]: > 50 µM
Activity [5]: 118%
Activity [6]: 2.1%
Activity [7]: 85.8%
IC50 [1]: 0.32 µM
Activity [8]: 95.7%
IC50 [9]: 9.3 µM
Activity [10]: 128%

SMILES: COc1ccc(Cl)cc1N1CC(=O)C(c2nc3ccccc3[nH]2)=C1N
IC50 [4]: > 50 µM
IC50 [9]: > 50 µM

SMILES: Cc1ccc2nc(C3=C(N)N(c4cccc(O)c4)CC3=O)[nH]c2c1
Activity [2]: 77.3%
Activity [3]: 92.7%
IC50 [4]: > 50 µM
Activity [5]: 101%
Activity [6]: 5%
Activity [7]: 75.8%
IC50 [1]: 0.63 µM
Activity [8]: 91.6%
IC50 [9]: 5.6 µM
Activity [10]: 92.5%

SMILES: Cc1cccc(N2CC(=O)C(c3nc4ccccc4[nH]3)=C2N)c1
IC50 [1]: > 30 µM

SMILES: COc1ccc(N2CC(=O)C(c3nc4ccccc4[nH]3)=C2N)c(OC)c1
IC50 [1]: > 30 µM

SMILES: NC1=C(c2nc3ccccc3[nH]2)C(=O)CN1c1ccc(F)cc1
IC50 [1]: 27 µM

Results, then the compound that gave them:

IC50 [1]: > 30 µM
SMILES: CCOc1ccccc1N1CC(=O)C(c2nc3ccccc3[nH]2)=C1N

IC50 [1]: > 30 µM
SMILES: NC1=C(c2nc3ccccc3[nH]2)C(=O)CN1c1ccccc1F

IC50 [1]: > 30 µM
SMILES: NC1=C(c2nc3ccccc3[nH]2)C(=O)CN1c1ccccc1

IC50 [1]: > 30 µM
SMILES: Cc1ccc(N2CC(=O)C(c3nc4ccccc4[nH]3)=C2N)cc1
